Experimental data reported in ChEMBL document CHEMBL1144674, “Synthesis and pharmacological activity of aminoindanone dimers and related compounds” (Bioorg Med Chem, 2008).

Legend:
[1] = species: Cavia porcellus; assay: Inhibition of CaCl2-induced contraction in potassium-depolarized guinea pig ileal smooth muscle at 10 uM; assay type: functional
How it was run: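 Guinea-pig ileum segments (2.5 cm) in high-K+ (45 mM KCl), Ca-free Krebs at 37 °C, gassed 95% O2/5% CO2, 1.5 g resting tension, isometric recording. CaCl2 raised bath Ca to 2.5 mM to give a sustained contracture. Compound at 1×10^-5 M in 0.5% DMSO/water added once contraction stabilised. Nifedipine 1×10^-8 M was the positive control. Mean ± SEM, n = animals.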

[2] = Inhibition of CaCl2-induced contraction in potassium depolarized-guinea pig ileal smooth muscle; assay type: functional, Cavia porcellus
[3] = species: Cavia porcellus; settings: 10 nM

Structure (SMILES)	inhibition [1]	EC50 [2]	also measured
CC(=O)N(C1=CC(=O)c2ccccc21)C1CCc2ccccc21 (racemic)	18.3%		
Cc1c(O)c2c(c(C)c1CCO)C(=O)C(C)(O)C2 (stereo unspecified) [ONITISIN]		2 mM	
O=C1C=C(NC2CCc3ccccc32)c2ccccc21 (racemic)	30%		
COC(=O)C1=C(C)NC(C)=C(C(=O)OC)C1c1ccccc1[N+](=O)[O-]			inhibition [3]: 48.1%
C=CCN(C1=CC(=O)c2ccccc21)C1CCc2ccccc21 (racemic)	20.9%		
Cc1c(O)c2c(c(C)c1CCO)C(=O)C(C)(C)C2 [ONITIN]		0.1 mM	
